From ChEMBL document CHEMBL1129545, “Synthesis and evaluation of the antiproliferative effects of 1-O-hexadecyl-2-O-methyl-3-O-(2'-acetamido-2'-deoxy-beta-D- glucopyranosyl)-sn-glycerol and 1-O-hexadecyl-2-O-methyl-3-0- (2'-amino-2'-deoxy-beta-D-glucopyranosyl)-sn-glycerol on epithelial cancer cell growth” (J Med Chem, 1996)

Columns and labels:
Format in all cases: functional, cell-based
OVCAR-3 [1] = assay: Inhibitory activity against OVCAR-3 epithelial Cancer cell line at the concentration 0-30 uM for 48 hr; conditions: Homo sapiens, OVCAR-3, 48 h
In short: (§1)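 OVCAR-3 ovarian adenocarcinoma cells in RPMI 1640 with 20% FBS and 10 μg/mL insulin, in 24-well plates. At log phase, medium was replaced with drug-containing medium (0–30 μM, serial dilution of ethanol stocks) for 48 h. Increase in cell number was counted on a Coulter counter relative to drug-free wells, and IC50 was taken as 50% inhibition.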

MCF7 = assay: Inhibitory activity against MCF-7 epithelial Cancer cell line at the concentration 0-30 uM for 48 hr; conditions: Homo sapiens, MCF7, 48 h
In short: (§2)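 Human lines from frozen ATCC stocks: A549 in Ham's F-12, T84 in 1:1 F-12/DMEM, MCF-7 and A427 in DMEM, with 10% FBS. Log-phase cells in 24-well plates had medium replaced with drug-containing medium (0–30 μM, serial dilution of ethanol stocks) for 48 h. Coulter counts of cell increase as percent of drug-free controls; IC50 for 50% inhibition; means of eight determinations.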

A-427 = assay: Inhibitory activity against A427 epithelial Cancer cell line at the concentration 0-30 uM for 48 hr; conditions: Homo sapiens, A-427, 48 h; in short: as §2
A549 = assay: Inhibitory activity against A549 epithelial Cancer cell line at the concentration 0-30 uM for 48 hr; conditions: Homo sapiens, A549, 48 h; in short: as §2
T84 = assay: Inhibitory activity against T84 epithelial Cancer cell line at the concentration 0-30 uM for 48 hr; conditions: Homo sapiens, T84, 48 h; in short: as §2
OVCAR-3 [2] = assay: Inhibitory activity against OVCAR-3 cell growth; conditions: Homo sapiens; in short: as §1

IC50 (OVCAR-3 [1]) [µM] | IC50 (MCF7) [µM] | IC50 (A-427) [µM] | IC50 (A549) [µM] | IC50 (T84) [µM] | IC50 (OVCAR-3 [2]) [µM] | Structure (SMILES)
12 | 17 | 24.5 | 9 | > 30 |  | CCCCCCCCCCCCCCCCOC[C@H](CO[C@H]1O[C@@H](CO)[C@H](O)[C@@H](O)[C@@H]1NC(C)=O)OC
4 | 6.5 | 7 | 8.3 | 12.2 |  | CCCCCCCCCCCCCCCCOC[C@H](CO[C@H]1O[C@@H](CO)[C@H](O)[C@@H](O)[C@@H]1N)OC
 |  |  |  |  | > 30 | CCCCCCCCCCCCCCCCOP(=O)([O-])OCC[N+](C)(C)C [MILTEFOSINE]
